The list is not random: actives were taken first. Their share in the collection is about 3.5%.
MrgX1 antag – human MrgX1 receptor antagonism, primary screen. Q96LB2. MRGX1-HEK293 calcium flux, Fluo-4, BAM8-22 antagonism; active compounds read low. B-score at 10 µM. 310,000 compounds, 1.3% hits;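 active = calcium-response B-score plate-corrected more than 3 library SD below zero, starting fluorescence within 5 deviations, no agonist response on first addition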;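 also: peak minus trough fluorescence over baseline after final BAM8-22 challenge near maximal dose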
Target sequence (Q96LB2 whole entry, looked up): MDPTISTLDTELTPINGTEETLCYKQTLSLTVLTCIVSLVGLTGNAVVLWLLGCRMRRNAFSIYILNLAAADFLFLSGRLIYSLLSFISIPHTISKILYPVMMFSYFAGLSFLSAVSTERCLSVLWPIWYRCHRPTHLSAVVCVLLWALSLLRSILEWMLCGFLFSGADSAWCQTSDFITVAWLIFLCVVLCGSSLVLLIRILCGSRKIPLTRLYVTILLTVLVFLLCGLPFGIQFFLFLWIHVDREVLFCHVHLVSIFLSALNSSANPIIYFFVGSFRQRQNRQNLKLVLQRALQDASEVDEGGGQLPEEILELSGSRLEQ
MrgX1 PAM – allosterically activates human MrgX1 receptor signaling; MrgX1-HEK293, Fluo-4 calcium flux, FDSS; active compounds read high; B-score at 10 µM; 310,000 compounds, 0.63% hits; AID 588675;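 active = plate-corrected calcium response at least 3 library SD above typical, normal starting fluorescence, not activating the receptor alone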;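 also: compound read alongside a low EC10 to EC30 dose of BAM8-22 agonist; peak minus trough fluorescence over baseline measured at the second addition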
RGS4 block – inhibitors of human RGS4 | 310,000 compounds, 0.45% hits | B-score at 10 µM | P49798 | HEK293 M3R/RGS4 inducible, Fluo-4 calcium flux; active compounds read high; triggered by carbachol at its EC20;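 active = B-score, a plate-corrected calcium signal, over three deviations above library mean, with baseline fluorescence within five deviations of library mean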;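 also: RGS4 expression induced by doxycycline in cells with stable M3 receptor; B-score is computed from the integrated fluorescence ratio over baseline after carbachol; higher B-score means a larger calcium signal and so more RGS4 inhibition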
Target sequence (P49798 whole entry, looked up): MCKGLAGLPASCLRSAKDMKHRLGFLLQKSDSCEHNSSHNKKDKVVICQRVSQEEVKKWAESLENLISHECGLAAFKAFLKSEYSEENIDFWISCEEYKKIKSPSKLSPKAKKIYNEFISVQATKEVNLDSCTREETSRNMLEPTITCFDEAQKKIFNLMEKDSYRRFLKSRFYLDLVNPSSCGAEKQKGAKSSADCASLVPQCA
MrgX1 ag – activates human MrgX1 receptor signaling; Q96LB2; MrgX1-HEK293 cells, Fluo-4 calcium fluorescence, agonist mode; active compounds read high; B-score at 10 µM; 310,000 compounds, 0.44% hits;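 active = calcium response B-score plate-corrected fluorescence ratio at least 3 library SD, with starting fluorescence B-score inside 5 SD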
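Assay system: MrgX1-expressing HEK293 cells / Amount: fifteen thousand cells per well / Doses: test compound in the initial addition of three / Timing: cells plated overnight, dye loaded 0.5 h 37 °C, 0.5 h room temperature / Technique: kinetic calcium dye fluorescence, Fluo-4 NW / Control set: positive and negative controls per plate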
RGS4 pot – potentiators or activators of RGS4 | B-score at 10 µM | AID 463111 | 310,000 compounds, 0.92% hits | HEK293 M3R/inducible RGS4, carbachol calcium flux Fluo4; active compounds read low;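 active = B-score of the integrated calcium signal more than 4 SD below the library mean, with starting fluorescence not abnormally high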;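 also: negative B-score means reduced calcium response which marks RGS4 activation or potentiation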
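Also added: carbachol at ECmax as muscarinic agonist stimulus; Assay system: HEK293 cells with stable M3R and inducible RGS4; Timing: overnight RGS4 induction, 30 min dye load 37 °C, 20 min compound RT; Measured by: Fluo4-AM (2 µM) calcium-flux fluorescence, kinetic read.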
MrgX1 PAM conf – confirmation of human MrgX1 receptor positive allosteric modulators. 1,200 compounds, 13% hits. MrgX1-HEK293, Fluo-4 calcium fluorescence, FDSS. activation (ratio percentage), % at 10 µM. shares compounds with MrgX1 PAM;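 active = ratio at least 3 SD above the weak peptide control, stable starting fluorescence, no direct agonism earlier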;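 also: compound followed by low BAM8-22 agonist challenge near EC20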
MrgX1 antag conf – confirmation of human MrgX1 receptor antagonists; shares compounds with MrgX1 antag; MrgX1-HEK293, BAM8-22 calcium flux, Fluo-4; active compounds read low; remaining BAM8-22 calcium response % of control (active compounds read low), % at 10 µM; 2,300 compounds, 19% hits;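 active = remaining agonist calcium response no higher than 100% minus 3 SD of agonist-only control wells, with starting fluorescence near control levels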;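 also: agonist BAM8-22 given at a near maximal EC90 to ECmax level; peak minus minimum fluorescence divided by baseline after agonist addition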
HEK293 Ca flux – activity in parental HEK293 cells lacking MrgX1; shares compounds with MrgX1 antag; Fluo-4 calcium fluorescence, FDSS; fluorescence ratio F(max-min)/F0 at 10 µM; 4,000 compounds, 2% hits; AID 624111;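 active = duplicate-averaged calcium fluorescence ratio at least three times the standard deviation of buffer wells, a nonspecific response in parental cells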
HEK293 Ca counter – activity in parental HEK293 cells without MrgX1; shares compounds with MrgX1 antag; parental HEK293 calcium flux, Fluo-4 fluorescence ratio; active compounds read high; fluorescence ratio F(max-min)/F0 at 10 µM; 4,000 compounds, 0.4% hits; AID 624114;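 active = calcium fluorescence ratio, averaged over duplicates, at least 3 SD of the buffer-well ratio, meaning a nonspecific response in receptor-free cells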;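 also: untransfected parental HEK293 lacking MrgX1 used as counterscreen for MrgX1 allosteric activators; fluorescence change taken during the second addition on a kinetic imager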
HEK293 Ca cntr2 – activity in parental HEK293 cells lacking MrgX1 receptor. 4,000 compounds, 8.7% hits. shares compounds with MrgX1 antag. fluorescence ratio F(max-min)/F0 at 10 µM. Fluo-4 calcium fluorescence (FDSS); active compounds read high;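 active = calcium fluorescence ratio at least three times the spread of buffer wells, meaning a non-specific response in parental cells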
Numbers without * were called inactive; i = inactive; nt = no result given.

SMILES	MrgX1 antag	MrgX1 PAM	RGS4 block	MrgX1 ag	RGS4 pot	MrgX1 PAM conf	HEK293 Ca flux	HEK293 Ca counter	HEK293 Ca cntr2	others
COc1cc(-c2nc(C(=O)NCC3CCCO3)cc3c2[nH]c2ccccc23)cc(OC)c1OC (stereo not given)	i	i	i	i	i	nt	nt	nt	nt
CCOC(=O)c1sc(NC(=O)c2ccc3ncsc3c2)nc1C	i	i	i	i	i	nt	nt	nt	nt
O=C(CSc1nnc(NC(=O)C2CC2)s1)NCc1ccc(F)cc1	i	i	i	i	i	nt	nt	nt	nt
Cn1c(-c2ccccc2)cc2onc(-c3ccccc3)c2c1=O	i	12*	nt	i	nt	21.0%*	i	i	i
CCC(=O)N1CCc2cc(S(=O)(=O)NCCC(=O)N3CCN(c4ccccc4)CC3)ccc21	i	i	i	i	i	nt	nt	nt	nt
CN(CCOc1ccc(Cl)c(Cl)c1)Cc1ccccc1	i	i	i	i	i	nt	nt	nt	nt
O=C(c1ccc(N2CCN(C3CC(=O)N(Cc4cccs4)C3=O)CC2)cc1)c1cccnc1 (stereo not given)	-5.1*	9*	i	i	i	3.0%*	i	i	i	MrgX1 antag conf=83.8%*
CSc1cccc(NS(=O)(=O)c2cn(C)cn2)c1	i	11.9*	i	i	i	i	i	i	i
Fc1ccc(-c2cc(C(F)(F)F)nc(-n3cccn3)n2)cc1	i	8.23*	i	i	i	31.8%*	i	i	i
Nc1nc(-c2cccnc2)nn1C(=O)c1ccc(F)cc1	nt	nt	i	nt	i	nt	nt	nt	nt
C=CCOc1ccc(Br)cc1/C=N/O	i	i	i	i	i	nt	nt	nt	nt
CCN(CC)C(=O)CSc1nc2ccc(NC(=O)CSc3nccn3C)cc2s1	i	i	i	i	i	nt	nt	nt	nt
COc1ccc(-c2cn3c(C)c(C(=O)N4CCCc5ccccc54)sc3n2)cc1	i	8.03*	i	i	i	i	i	i	i
COC(=O)CN1C(=O)C2(C(C#N)=C(N)Oc3c2c(C)nn3-c2ccccc2)c2ccccc21 (stereo not given)	i	7.41*	i	i	i	i	i	i	i
CC1(C)CC(=O)c2sc(NC(=O)C3COc4ccccc4O3)nc2C1 (stereo not given)	i	9.44*	i	i	i	i	i	i	i
O=C(N/N=C/c1cccc([N+](=O)[O-])c1)c1cc[n+](CCO)cc1	i	i	i	i	i	nt	nt	nt	nt
COc1ccc(N2CC(C(=O)Nc3cc(C)ccn3)CC2=O)cc1 (stereo not given)	i	8.09*	i	i	i	i	i	i	i
Oc1c(Cl)cc(Cl)cc1CNn1cnnc1	i	i	i	i	i	nt	nt	nt	nt
CCOC(=O)c1nn(-c2ccc(F)cc2)cc1O	i	8.43*	i	i	i	i	i	i	i
O=c1c(-c2ccccc2)c(-c2ccccc2)oc2cc(O)cc(O)c12	i	i	i	i	i	nt	nt	nt	nt
CN1CCN(Cc2c(O)ccc3cc(Br)ccc23)CC1	i	i	i	i	i	nt	nt	nt	nt
